Results as given in ChEMBL document CHEMBL5724801, “EUbOPEN Chemogenomics Library - Multiplex” (2024).
“And” between values parts separate entries of the source, which are not always exact repeats. Equal entries are not always repeated.

System: U2OS
Experiment: Multiplex assay against U2OS
Type: toxicity, cell-based
Details: human
Outline: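 Values for tubulin, mitochondrial-mass and membrane-permeability phenotypes are per cents of cells with healthy nuclei. These cells were identified by CellPathfinder machine-learning gating of live cells that had been stained at seeding with Hoechst33342, BioTracker Green Microtubule Cytoskeleton Dye, MitoTracker Red and Annexin V Alexa Fluor 680 and imaged on a CQ1 microscope at 37°C and 5% CO2 after compound addition. The gating first set Hoechst high-intensity objects apart from normal cells, then split normal cells into healthy, pyknosed or fragmented nuclei, and pyknosed cells into mitotic or apoptotic.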

[1] = 12 h, 1 µM, compound concentration 1 uM
[2] = 12 h, 10 µM, compound concentration 10 uM
[3] = 24 h, 1 µM, compound concentration 1 uM
[4] = 24 h, 10 µM, compound concentration 10 uM
[5] = 48 h, 1 µM, compound concentration 1 uM
[6] = 48 h, 10 µM, compound concentration 10 uM

## Nc1nccc(-c2ccn3c(N)nccc23)n1
[1]
  Population Apoptotic (%): 36.59% and 39.13%
  Population Fragmented Nuclei (%): 1.59% and 3.62%
  Population Healthy Nuclei (%): 89.07% and 79.71%
  Population Hoechst High Intensity Objects (%): 0%
  Population Membrane Permeable-Phenotype (%): 0.51% and 5.45%
  Population Mitochondria Different-Phenotype (%): 0.26% and 7.27%
  Population Mitotic Cells (%): 63.41% and 60.87%
  Population Normal (%): 100%
  Population Pyknosed Nuclei (%): 9.34% and 16.67%
  Population Tubulin-Different-Phenotype (%): 1.28% and 0.91%
[2]
  Population Apoptotic (%): 37.93% and 47.62%
  Population Fragmented Nuclei (%): 1.07% and 2.9%
  Population Healthy Nuclei (%): 91.15% and 81.88%
  Population Hoechst High Intensity Objects (%): 0%
  Population Membrane Permeable-Phenotype (%): 0.88% and 1.77%
  Population Mitochondria Different-Phenotype (%): 0.59% and 8.85%
  Population Mitotic Cells (%): 62.07% and 52.38%
  Population Normal (%): 100%
  Population Pyknosed Nuclei (%): 7.77% and 15.22%
  Population Tubulin-Different-Phenotype (%): 1.47% and 0%
  Total Cell Count: 373 and 138
[3]
  Population Apoptotic (%): 48.28% and 64.29%
  Population Fragmented Nuclei (%): 1.88% and 4%
  Population Healthy Nuclei (%): 88.23% and 88%
  Population Hoechst High Intensity Objects (%): 0%
  Population Membrane Permeable-Phenotype (%): 0% and 3.25%
  Population Mitochondria Different-Phenotype (%): 0.39% and 5.19%
  Population Mitotic Cells (%): 51.72% and 35.71%
  Population Normal (%): 100%
  Population Pyknosed Nuclei (%): 9.9% and 8%
  Population Tubulin-Different-Phenotype (%): 1.16% and 0.65%
[4]
  Population Apoptotic (%): 40.48% and 37.04%
  Population Fragmented Nuclei (%): 3.09% and 2.73%
  Population Healthy Nuclei (%): 88.8% and 82.51%
  Population Hoechst High Intensity Objects (%): 0%
  Population Membrane Permeable-Phenotype (%): 0.22% and 0.66%
  Population Mitochondria Different-Phenotype (%): 0.22% and 2.65%
  Population Mitotic Cells (%): 59.52% and 62.96%
  Population Normal (%): 100%
  Population Pyknosed Nuclei (%): 8.11% and 14.75%
  Population Tubulin-Different-Phenotype (%): 1.09% and 0%
  Total Cell Count: 518 and 183
[5]
  Population Apoptotic (%): 45.74% and 43.75%
  Population Fragmented Nuclei (%): 1.77% and 2.26%
  Population Healthy Nuclei (%): 88.99% and 85.66%
  Population Hoechst High Intensity Objects (%): 0%
  Population Membrane Permeable-Phenotype (%): 1.33% and 2.64%
  Population Mitochondria Different-Phenotype (%): 0.11% and 5.73%
  Population Mitotic Cells (%): 54.26% and 56.25%
  Population Normal (%): 100%
  Population Pyknosed Nuclei (%): 9.24% and 12.08%
  Population Tubulin-Different-Phenotype (%): 1.44% and 1.32%
[6]
  Population Apoptotic (%): 43.48% and 40%
  Population Fragmented Nuclei (%): 3.29% and 3.46%
  Population Healthy Nuclei (%): 87.54% and 84.43%
  Population Hoechst High Intensity Objects (%): 0% and 0.34%
  Population Membrane Permeable-Phenotype (%): 0.91% and 2.05%
  Population Mitochondria Different-Phenotype (%): 0.23% and 2.87%
  Population Mitotic Cells (%): 56.52% and 60%
  Population Normal (%): 100% and 99.66%
  Population Pyknosed Nuclei (%): 9.17% and 12.11%
  Population Tubulin-Different-Phenotype (%): 1.03% and 2.46%

## N#Cc1ccnc(Nc2cc(C3CCN(C4COC4)CC3)cc(N3CCC(F)(F)C3)n2)c1
[1]
  Population Apoptotic (%): 40.82% and 36.11%
  Population Fragmented Nuclei (%): 3.13% and 0.79%
  Population Healthy Nuclei (%): 84.07% and 70.87%
  Population Hoechst High Intensity Objects (%): 0%
  Population Membrane Permeable-Phenotype (%): 3.11% and 2.22%
  Population Mitochondria Different-Phenotype (%): 0.62% and 8.89%
  Population Mitotic Cells (%): 59.18% and 63.89%
  Population Normal (%): 100%
  Population Pyknosed Nuclei (%): 12.79% and 28.35%
  Population Tubulin-Different-Phenotype (%): 4.35% and 2.22%
[2]
  Population Apoptotic (%): 46.67% and 38.95%
  Population Fragmented Nuclei (%): 9.07% and 13.15%
  Population Healthy Nuclei (%): 64.38% and 42.25%
  Population Hoechst High Intensity Objects (%): 0%
  Population Membrane Permeable-Phenotype (%): 7.56% and 17.78%
  Population Mitotic Cells (%): 53.33% and 61.05%
  Population Normal (%): 100%
  Population Pyknosed Nuclei (%): 26.55% and 44.6%
  Population Tubulin-Different-Phenotype (%): 73.88% and 62.22%
  Total Cell Count: 452 and 213
[3]
  Population Apoptotic (%): 47.06% and 53.12%
  Population Fragmented Nuclei (%): 3.81% and 2.05%
  Population Healthy Nuclei (%): 82.57% and 76.03%
  Population Hoechst High Intensity Objects (%): 0%
  Population Membrane Permeable-Phenotype (%): 2.18% and 6.31%
  Population Mitochondria Different-Phenotype (%): 0.49% and 8.11%
  Population Mitotic Cells (%): 52.94% and 46.88%
  Population Normal (%): 100%
  Population Pyknosed Nuclei (%): 13.63% and 21.92%
  Population Tubulin-Different-Phenotype (%): 2.67% and 3.6%
[4]
  Population Apoptotic (%): 51.37% and 67.97%
  Population Fragmented Nuclei (%): 11.21% and 9%
  Population Healthy Nuclei (%): 50.11% and 30.33%
  Population Hoechst High Intensity Objects (%): 0% and 0.47%
  Population Membrane Permeable-Phenotype (%): 6.75% and 10.94%
  Population Mitochondria Different-Phenotype (%): 21.94% and 51.56%
  Population Mitotic Cells (%): 48.63% and 32.03%
  Population Normal (%): 100% and 99.53%
  Population Pyknosed Nuclei (%): 38.69% and 60.66%
  Population Tubulin-Different-Phenotype (%): 58.65% and 40.62%
  Total Cell Count: 473 and 212
[5]
  Population Apoptotic (%): 55.7% and 66.67%
  Population Fragmented Nuclei (%): 3.56% and 4.98%
  Population Healthy Nuclei (%): 85.19% and 78.61%
  Population Hoechst High Intensity Objects (%): 0.14% and 0%
  Population Membrane Permeable-Phenotype (%): 1.84% and 5.06%
  Population Mitochondria Different-Phenotype (%): 0.67% and 6.33%
  Population Mitotic Cells (%): 44.3% and 33.33%
  Population Normal (%): 99.86% and 100%
  Population Pyknosed Nuclei (%): 11.25% and 16.42%
  Population Tubulin-Different-Phenotype (%): 3.01% and 2.53%
[6]
  Population Apoptotic (%): 68.72% and 75.36%
  Population Fragmented Nuclei (%): 9.35% and 11.35%
  Population Healthy Nuclei (%): 37.83% and 28.38%
  Population Hoechst High Intensity Objects (%): 0.22% and 0%
  Population Mitochondria Different-Phenotype (%): 37.93% and 24.62%
  Population Mitotic Cells (%): 31.28% and 24.64%
  Population Normal (%): 99.78% and 100%
  Population Pyknosed Nuclei (%): 52.83% and 60.26%
  Population Tubulin-Different-Phenotype (%): 56.9% and 30.77%
  Total Cell Count: 461 and 229

## CCOc1c2c(c(OCC)c3ncccc13)CN(c1ccc(CS(=O)(=O)NC(=O)Cc3ccccc3OC)cc1C)C2=O
[1]
  Population Apoptotic (%): 64% and 100%
  Population Fragmented Nuclei (%): 22% and 13%
  Population Healthy Nuclei (%): 70% and 82%
  Population Hoechst High Intensity Objects (%): 2% and 1%
  Population Membrane Permeable-Phenotype (%): 7% and 9%
  Population Mitochondria Different-Phenotype (%): 3%
  Population Normal (%): 97% and 98%
  Population Pyknosed Nuclei (%): 7% and 4%
  Population Tubulin-Different-Phenotype (%): 2% and 6%
  Total Cell Count: 189 and 93
[2]
  Population Apoptotic (%): 81% and 80%
  Population Fragmented Nuclei (%): 30% and 21%
  Population Healthy Nuclei (%): 63% and 75%
  Population Hoechst High Intensity Objects (%): 2%
  Population Membrane Permeable-Phenotype (%): 5% and 8%
  Population Mitochondria Different-Phenotype (%): 3% and 6%
  Population Mitotic Cells (%): 18% and 20%
  Population Normal (%): 97%
  Population Pyknosed Nuclei (%): 6% and 3%
  Population Tubulin-Different-Phenotype (%): 2% and 3%
  Total Cell Count: 248 and 136
[3]
  Population Apoptotic (%): 80% and 100%
  Population Fragmented Nuclei (%): 21% and 19%
  Population Healthy Nuclei (%): 71% and 76%
  Population Hoechst High Intensity Objects (%): 3% and 1%
  Population Membrane Permeable-Phenotype (%): 4% and 7%
  Population Mitochondria Different-Phenotype (%): 0% and 4%
  Population Mitotic Cells (%): 20% and 0%
  Population Normal (%): 96% and 98%
  Population Pyknosed Nuclei (%): 6% and 4%
  Population Tubulin-Different-Phenotype (%): 1% and 4%
  Total Cell Count: 235 and 125
[4]
  Population Apoptotic (%): 76% and 100%
  Population Fragmented Nuclei (%): 27% and 17%
  Population Healthy Nuclei (%): 61% and 76%
  Population Hoechst High Intensity Objects (%): 3% and 0%
  Population Membrane Permeable-Phenotype (%): 6%
  Population Mitochondria Different-Phenotype (%): 2%
  Population Mitotic Cells (%): 23% and 0%
  Population Normal (%): 96% and 99%
  Population Pyknosed Nuclei (%): 10% and 5%
  Population Tubulin-Different-Phenotype (%): 1% and 5%
  Total Cell Count: 285 and 152
[5]
  Population Apoptotic (%): 85% and 100%
  Population Fragmented Nuclei (%): 19% and 17%
  Population Healthy Nuclei (%): 74% and 79%
  Population Hoechst High Intensity Objects (%): 2% and 4%
  Population Membrane Permeable-Phenotype (%): 3% and 7%
  Population Mitochondria Different-Phenotype (%): 1% and 3%
  Population Mitotic Cells (%): 15% and 0%
  Population Normal (%): 97% and 95%
  Population Pyknosed Nuclei (%): 5% and 2%
  Population Tubulin-Different-Phenotype (%): 2% and 5%
  Total Cell Count: 344 and 167
[6]
  Population Apoptotic (%): 91% and 100%
  Population Fragmented Nuclei (%): 19% and 18%
  Population Healthy Nuclei (%): 71% and 74%
  Population Hoechst High Intensity Objects (%): 2%
  Population Membrane Permeable-Phenotype (%): 5% and 8%
  Population Mitochondria Different-Phenotype (%): 1% and 4%
  Population Mitotic Cells (%): 8% and 0%
  Population Normal (%): 97%
  Population Pyknosed Nuclei (%): 9% and 6%
  Population Tubulin-Different-Phenotype (%): 2% and 3%
  Total Cell Count: 385 and 236
